According to ChEMBL document CHEMBL3228007, “Ergot alkaloids. Synthesis of nitrosourea derivatives of ergolines as potential anticancer agents” (J Med Chem, 1979):

What was measured:
[1] = test system: Mus musculus; assay: Toxicity in mouse allografted with mouse L1210 cells assessed as survival at 50 mg/kg; assay type: organism-based; parameters: dose 50 mg/kg; conditions: in vivo
How it was run: (§1)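 Mice bearing L1210 leukemia, six per dose group, given compound as a suspension across a range of mg/kg doses. Antitumor read-out is T/C, with cures per group recorded. Toxicity is judged by body weight loss, with loss over 4 g flagged.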

[2] = test system: Mus musculus; assay: Toxicity in mouse allografted with mouse L1210 cells assessed as survival at 25 mg/kg; assay type: organism-based; parameters: dose 25 mg/kg; conditions: in vivo; how it was run: as §1
[3] = test system: Mus musculus; assay: Toxicity in mouse allografted with mouse L1210 cells assessed as change in body weight at 100 mg/kg relative to control; assay type: organism-based; parameters: dose 100 mg/kg; conditions: in vivo; how it was run: as §1
[4] = test system: Mus musculus; assay: Toxicity in mouse allografted with mouse L1210 cells assessed as change in body weight at 50 mg/kg relative to control; assay type: organism-based; parameters: dose 50 mg/kg; conditions: in vivo; how it was run: as §1
[5] = test system: Mus musculus; assay: Toxicity in mouse allografted with mouse L1210 cells assessed as change in body weight at 25 mg/kg relative to control; assay type: organism-based; parameters: dose 25 mg/kg; conditions: in vivo; how it was run: as §1
[6] = test system: Mus musculus; assay: Toxicity in mouse allografted with mouse L1210 cells assessed as change in body weight at 12.5 mg/kg relative to control; assay type: organism-based; parameters: dose 12.5 mg/kg; conditions: in vivo; how it was run: as §1
[7] = test system: Mus musculus; assay: Toxicity in mouse allografted with mouse L1210 cells assessed as change in body weight at 6.25 mg/kg relative to control; assay type: organism-based; parameters: dose 6.25 mg/kg; conditions: in vivo; how it was run: as §1
[8] = test system: L1210; assay: Antitumor activity against mouse L1210 cells allografted in mouse assessed as tumor growth inhibition at 50 mg/kg relative to control; assay type: functional; how it was run: as §1
[9] = test system: L1210; assay: Antitumor activity against mouse L1210 cells allografted in mouse assessed as tumor growth inhibition at 25 mg/kg relative to control; assay type: functional; how it was run: as §1
[10] = test system: L1210; assay: Antitumor activity against mouse L1210 cells allografted in mouse assessed as tumor growth inhibition at 12.5 mg/kg relative to control; assay type: functional; how it was run: as §1
[11] = test system: L1210; assay: Antitumor activity against mouse L1210 cells allografted in mouse assessed as tumor growth inhibition at 6.25 mg/kg relative to control; assay type: functional
How it was run: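 L1210 leukemia in mice, six per group; compound given as a suspension across a range of dose levels; activity expressed as T/C, with cures and weight loss recorded.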

[12] = test system: Mus musculus; assay: Toxicity in mouse allografted with mouse L1210 cells assessed as survival at 12.5 mg/kg; assay type: organism-based; parameters: dose 12.5 mg/kg; conditions: in vivo; how it was run: as §1
[13] = test system: Mus musculus; assay: Toxicity in mouse allografted with mouse L1210 cells assessed as survival at 6.25 mg/kg; assay type: organism-based; parameters: dose 6.25 mg/kg; conditions: in vivo; how it was run: as §1
[14] = organism: Rattus norvegicus; assay: Inhibition of prolactin release in rat at 10 ug relative to control; assay type: functional
[15] = test system: Mus musculus; assay: Toxicity in mouse allografted with mouse L1210 cells assessed as survival at 400 mg/kg; assay type: organism-based; parameters: dose 400 mg/kg; conditions: in vivo; how it was run: as §1
[16] = test system: Mus musculus; assay: Toxicity in mouse allografted with mouse L1210 cells assessed as survival at 200 mg/kg; assay type: organism-based; parameters: dose 200 mg/kg; conditions: in vivo; how it was run: as §1
[17] = test system: Mus musculus; assay: Toxicity in mouse allografted with mouse L1210 cells assessed as survival at 100 mg/kg; assay type: organism-based; parameters: dose 100 mg/kg; conditions: in vivo; how it was run: as §1
[18] = test system: Mus musculus; assay: Toxicity in mouse allografted with mouse L1210 cells assessed as change in body weight at 400 mg/kg relative to control; assay type: organism-based; parameters: dose 400 mg/kg; conditions: in vivo; how it was run: as §1
[19] = test system: Mus musculus; assay: Toxicity in mouse allografted with mouse L1210 cells assessed as change in body weight at 200 mg/kg relative to control; assay type: organism-based; parameters: dose 200 mg/kg; conditions: in vivo; how it was run: as §1
[20] = test system: L1210; assay: Antitumor activity against mouse L1210 cells allografted in mouse assessed as tumor growth inhibition at 200 mg/kg relative to control; assay type: functional; how it was run: as §1
[21] = test system: L1210; assay: Antitumor activity against mouse L1210 cells allografted in mouse assessed as tumor growth inhibition at 100 mg/kg relative to control; assay type: functional; how it was run: as §1
[22] = test system: Mus musculus; assay: Toxicity in mouse allografted with mouse P388 cells assessed as survival at 100 mg/kg; assay type: organism-based; parameters: dose 100 mg/kg; conditions: in vivo
[23] = test system: Mus musculus; assay: Toxicity in mouse allografted with mouse P388 cells assessed as survival at 50 mg/kg; assay type: organism-based; parameters: dose 50 mg/kg; conditions: in vivo
[24] = test system: Mus musculus; assay: Toxicity in mouse allografted with mouse P388 cells assessed as survival at 25 mg/kg; assay type: organism-based; parameters: dose 25 mg/kg; conditions: in vivo
[25] = test system: Mus musculus; assay: Toxicity in mouse allografted with mouse P388 cells assessed as change in body weight at 100 mg/kg relative to control; assay type: organism-based; parameters: dose 100 mg/kg; conditions: in vivo
[26] = test system: Mus musculus; assay: Toxicity in mouse allografted with mouse P388 cells assessed as change in body weight at 50 mg/kg relative to control; assay type: organism-based; parameters: dose 50 mg/kg; conditions: in vivo
[27] = test system: Mus musculus; assay: Toxicity in mouse allografted with mouse P388 cells assessed as change in body weight at 25 mg/kg relative to control; assay type: organism-based; parameters: dose 25 mg/kg; conditions: in vivo
[28] = test system: P388; assay: Antitumor activity against mouse P388 cells allografted in mouse assessed as tumor growth inhibition at 100 mg/kg relative to control; assay type: functional
[29] = test system: P388; assay: Antitumor activity against mouse P388 cells allografted in mouse assessed as tumor growth inhibition at 50 mg/kg relative to control; assay type: functional
[30] = test system: P388; assay: Antitumor activity against mouse P388 cells allografted in mouse assessed as tumor growth inhibition at 25 mg/kg relative to control; assay type: functional
[31] = test system: L1210; assay: Antitumor activity against mouse L1210 cells allografted in mouse assessed as tumor growth inhibition at 400 mg/kg relative to control; assay type: functional; how it was run: as §1

Row | SMILES | Activity [1] | Activity [2] | Activity [3] [g] | Activity [4] [g] | Activity [5] [g] | Activity [6] [g] | T/C [8] [%] | T/C [9] [%] | T/C [10] [%] | inhibition (INH) [14] [%] | also measured
1 | C[C@H]1CC[C@H](NC(=O)N(CCCl)N=O)CC1 | Non-toxic | Non-toxic | -6.6 | -4.8 | -3.4 | -0.2 | 327 | 301 | 256 |  | Activity [7]: 0.4 g; T/C [11]: 187%; Activity [12]: Not Active; Activity [13]: Non-toxic
2 | CN1C[C@H](N)C[C@@H]2c3cccc4[nH]cc(c34)C[C@H]21 |  |  |  |  |  |  |  |  |  | 57 | 
3 | CN1C[C@H](NC(=O)N(CCCl)N=O)C[C@@H]2c3cccc4[nH]cc(c34)C[C@H]21 | Non-toxic | Non-toxic | -4 | -2.8 | -1.4 | -1.2 | 154 | 137 | 119 | 28 | Activity [15]: Non-toxic; Activity [16]: Non-toxic; Activity [17]: Non-toxic; Activity [18]: -7.6 g; Activity [19]: -6 g; T/C [20]: 390%; T/C [21]: 248%
4 | CN1C[C@H](NC(=O)N(CCCl)N=O)C[C@@H]2c3cccc4c3c(cn4N=O)C[C@H]21 | Non-toxic | Non-toxic | -3.4 | -2.2 | -1.8 | -1.2 | 121 | 117 | 105 | 17 | Activity [22]: Non-toxic; Activity [23]: Non-toxic; Activity [24]: Non-toxic; Activity [15]: Non-toxic; Activity [16]: Non-toxic; Activity [17]: Non-toxic; Activity [25]: -1.8 g; Activity [26]: 0 g; Activity [27]: -0.4 g; Activity [18]: -6.4 g; Activity [19]: -5.2 g; T/C [28]: 201%; T/C [29]: 166%; T/C [30]: 137%; T/C [31]: 289%; T/C [20]: 164%; T/C [21]: 144%
5 | CN1CC(CO)=C[C@@H]2c3cccc4c3c(cn4N=O)C[C@H]21 |  |  |  |  |  |  |  |  |  | 36 | 
6 | CN1CC(COC(=O)NCCCl)=C[C@@H]2c3cccc4[nH]cc(c34)C[C@H]21 |  |  |  |  |  |  |  |  |  | 87 | 
7 | CN1CC(CO)=C[C@@H]2c3cccc4[nH]cc(c34)C[C@H]21 |  |  |  |  |  |  |  |  |  | 71 | 
8 | CC(C)[C@H]1C(=O)N2CCC[C@H]2[C@]2(O)O[C@](NC(=O)[C@@H]3C=C4c5cccc6[nH]cc(c56)C[C@H]4N(C)C3)(C(C)C)C(=O)N12 [ERGOCORNINE] |  |  |  |  |  |  |  |  |  | 88 | 
9 | CN1C[C@H](CC#N)C[C@@H]2c3cccc4[nH]c(Cl)c(c34)C[C@H]21 [LERGOTRILE] |  |  |  |  |  |  |  |  |  | 71 | 
